# Shown are actives, neighbours in structure and some others; about 3.9% of the full set was active somewhere.
# CHO parental Ca – ATP-evoked calcium signal inhibitors, parental CHO, primary screen, counter-screen for OX1R antagonist project, cell-based, fluorescence, Fluo-8 calcium dye; AID 463079, 2010; actives 0.63% (n = 330,000); inhibition, % at 5.6 µM; parental CHO-K1, ATP-induced calcium, Fluo-8 fluorescence;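 active means inhibition above that plate's mean sample inhibition plus 3 SD, cut at about 26% in these data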;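 further: 0% = ATP-challenged DMSO wells and 100% = DMSO wells without ATP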
#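 Assay system: untransfected parental CHO cell line. Also added: ATP agonist challenge. Dosing: one dose, 5.6 µM nominal. Measured by: Fluo-8 fluorescence. Read-out: % inhibition. Benchmarks: ATP wells versus no-ATP DMSO wells. Repeats: no replicates.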
# OX1R antag-1 – OX1R (HCRTR1) antagonists, primary screen, fluorescence, CHO/OX1R cells, Fluo-8 calcium, orexin A. actives 0.43% (n = 330,000). inhibition, % at 5 µM. Fluo-8 calcium fluorescence. AID 434989, 2010. Orexin/Hypocretin receptor type 1 (Homo sapiens), O43613;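 active means inhibition above its plate's threshold, mean inhibition of all tested compounds on the plate plus 3 SD, cut at about 37% in these data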;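 further: 0% = orexin A challenge wells and 100% = SB-334867-A antagonist wells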
# Target sequence (O43613 whole entry, looked up): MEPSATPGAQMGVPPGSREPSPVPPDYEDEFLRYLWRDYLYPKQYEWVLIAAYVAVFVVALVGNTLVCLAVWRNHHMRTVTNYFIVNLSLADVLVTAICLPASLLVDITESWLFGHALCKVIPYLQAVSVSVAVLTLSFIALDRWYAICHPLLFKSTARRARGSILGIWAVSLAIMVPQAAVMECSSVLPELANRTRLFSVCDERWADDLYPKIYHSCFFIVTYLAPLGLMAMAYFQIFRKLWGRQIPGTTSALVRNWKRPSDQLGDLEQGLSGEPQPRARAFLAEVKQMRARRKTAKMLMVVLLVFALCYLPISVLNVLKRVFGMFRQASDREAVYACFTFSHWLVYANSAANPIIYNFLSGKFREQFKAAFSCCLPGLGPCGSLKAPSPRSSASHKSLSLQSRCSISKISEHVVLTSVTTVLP
# TAAR1 ag – human TAAR1 agonists, primary screen, Fluo-8 calcium fluorescence, CHO RD-HGA16 cells | vehicle wells 0%, saturating PEA agonist 100% | activation, % at 3 µM | Trace amine-associated receptor 1 (Homo sapiens), Q96RJ0 | actives 0.99% (n = 360,000) | AID 624467, 2012;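 active means activation above the mean activation of all test compounds in the run plus 3 SD, cut at about 38% in these data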
#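 Benchmarks: low control DMSO, high control PEA (EC100); System: CHO RD-HGA16 cells carrying human TAAR1 plus Gα16; Detection: Fluo-8 fluorescence, 5 s baseline then 140 s kinetic read; Schedule: 17-24 h plating, Fluo-8 75 min 37 °C, 30 min RT; Read-out basis: % activation from peak over basal fluorescence ratio, DMSO-to-PEA scaled.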
# TAAR1 antag – human TAAR1 antagonists, primary screen, Fluo-8 calcium fluorescence, CHO RD-HGA16 cells. Trace amine-associated receptor 1 (Homo sapiens), Q96RJ0. antagonist. inhibition, % at 3 µM. actives 1.5% (n = 360,000). AID 624466, 2012;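 active means inhibition above a per-plate cutoff, the mean inhibition of test compounds on that plate plus 3 SD, cut at about 49% in these data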;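 further: 0% = DMSO plus EC80 beta-PEA response and 100% = DMSO alone without agonist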
#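 Material: CHO RD-HGA16 cells bearing hTAAR1; compound dosing: one-point dosing, 3 µM nominal final; schedule: dye loading 75 min at 37 °C, then 30 min room temperature; measured by: calcium fluorescence with Fluo-8; control set: vehicle and agonist controls; replication: n of 1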
# OX1R antag-2 – antagonists of human orexin 1 receptor (OX1R); AID 485270, 2010; inhibition, % at 6.6 µM; actives 1.8% (n = 330,000); OX1R-expressing cells, FRET antagonist read-out; in the data active means inhibition mostly above about 38%, no sharp cut-off; inactive means mostly below about 40%;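 further: 0% = agonist challenge alone and 100% = reference antagonist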
# TAAR1 ag confirm – human TAAR1 agonists, retest of hits, confirmation, Fluo-8 calcium fluorescence, CHO RD-HGA16 cells | AID 651783, 2012 | actives 82% (n = 2,400) | shares compounds with TAAR1 ag | scaled: DMSO 0%, maximal phenethylamine 100% | activation, % at 3 µM;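 active means activation above a cutoff set at the run's mean compound activation plus 3 SD, cut at about 39% in these data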
# Ga16 ag counter – nonselective calcium mobilization agonists, CHO-Ga16 cells, counter-screen for hTAAR1 agonist project, cell-based, fluorescence, CHO-Ga16 parental line; shares compounds with TAAR1 ag; Fluo-8 calcium fluorescence; normalized to maximal ATP response, DMSO zero; activation, % at 3 µM; actives 50% (n = 2,400);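 active means activation above the run cutoff, the mean activation over all tested wells plus 3 SD, cut at about 12% in these data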;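 further: 0% = DMSO wells and 100% = maximal ATP response on the peak over basal ratio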
# TAAR1 desensitize – TAAR1 desensitization by agonist hits, confirmation, counter-screen for TAAR1 agonist project, cell-based, fluorescence, tachyphylaxis; AID 651951, 2012; CHO RD-HGA16 hTAAR1, Fluo-8 calcium, beta-PEA response inhibition; inhibition, % at 3 µM; actives 46% (n = 2,400); shares compounds with TAAR1 ag;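 active means inhibition above the run cutoff, the mean inhibition of all test compounds plus 3 SD, cut at about 49% in these data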;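 further: beta-PEA stimulus applied at its EC80; loss of beta-PEA calcium signal after compound pretreatment read as receptor desensitization; 0% = DMSO with beta-PEA at EC80 and 100% = DMSO alone without agonist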
# Ga16 nonsel ant – inhibition of ATP-evoked calcium response in CHO-Ga16 cells, counter-screen for TAAR1 agonist project, cell-based, fluorescence; shares compounds with TAAR1 ag; CHO-Ga16 ATP-induced calcium, Fluo-8 fluorescence; inhibition, % at 3 µM; actives 39% (n = 2,400); AID 651952, 2012;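 active means inhibition above the plate's mean compound inhibition plus 3 SD, computed per plate, cut at about 22% in these data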;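 further: 0% = EC80 ATP with DMSO and 100% = DMSO wells without ATP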
# * = called active by the depositor; / = no result shown.
SMILES,CHO parental Ca,OX1R antag-1,TAAR1 ag,TAAR1 antag,OX1R antag-2,TAAR1 ag confirm,Ga16 ag counter,TAAR1 desensitize,Ga16 nonsel ant
COc1ccc(CC(N)c2csc(Nc3nccc(C(F)(F)F)n3)n2)cc1 (stereo unspecified),/,/,51.8*,22.0,/,52.5*,20.9*,27.9,22.9*
CC(C)N(C)c1ncnc2c1ncn2[C@H]1CN(CCc2ccccc2)C[C@@H](CO)O1,/,/,47.6*,-12.8,/,62.8*,6.4,6.4,6.7
C[C@H]1COc2cccc(N3CCC[C@H]3CO)c2S(=O)(=O)N1,/,/,0.9,-15.8,/,/,/,/,/
COc1ccccc1CCn1cnc(-c2ccc(Br)cc2)c1CC(C)C,/,/,65.0*,70.6*,/,82.0*,1.9,56.0*,10.0
COc1ccc(N/N=C/c2c(C(=O)O)ccc3ccccc23)cc1,-16.4,-14.2,62.4*,5.6,29.6,62.3*,13.3*,34.6,17.7
COC(=O)[C@H](CCSC)NC(=O)Nc1cccc(Br)c1,-2.9,-9.4,0.9,-41.4,10.4,/,/,/,/
N#C/C(=C\c1ccc(N2CCOCC2)o1)c1nc2ccccc2[nH]1,7.2,-2.9,92.1*,27.5,31.8,76.4*,100.5*,58.4*,52.2*
Cc1ccc(C)c(S(=O)(=O)N2CCCOC2CNC(=O)C(=O)NCCC2=CCCCC2)c1 (stereo unspecified),-27.2,-0.8,11.8,-7.6,39.2,/,/,/,/
Clc1cccc2c3c([nH]c12)CCNC3,-1.6,-1.2,59.8*,40.6,-0.9,87.0*,4.1,66.0*,0.8
CC(=O)c1cccc(OCC(O)CNCC2COc3ccccc3O2)c1 (stereo unspecified),-12.6,-28.4,46.1*,9.8,11.4,69.9*,5.8,41.8,16.6
Cc1ccc(OCc2cc(C(=O)NC3CCc4ccccc43)no2)cn1 (stereo unspecified),/,/,19.6,2.6,/,/,/,/,/
Cc1nc([N+](=O)[O-])c(Br)n1Cc1ccc(Cl)c(Cl)c1,/,/,51.0*,36.8,/,9.5,4.8,18.1,12.9
O=C(c1ccc(C(F)(F)F)cc1)N1CCC(=O)N(C(COCc2ccccc2)Cc2ccccc2)CC1 (stereo unspecified),-37.3,-40.5,4.9,32.7,10.5,/,/,/,/
O=C(Cn1cnc2ccccc21)N/N=C/c1cccs1,-11.7,-15.3,/,/,1.9,/,11.2,/,0.3
CC(C)(C)OC(=O)C[C@H]1C/C=C\C[C@H](CC(=O)N[C@H](CO)Cc2ccccc2)C(=O)N[C@@H](Cc2ccccc2)COC1=O,-20.8,-24.2,12.1,27.9,8.4,/,/,/,/
Cc1cccc(NC(=O)c2cc(S(=O)(=O)N(C)c3ccc(F)cc3)ccc2Cl)n1,-9.8,-26.6,0.7,34.7,26.6,/,/,/,/
O=C(Cc1nnc(NC(=O)Nc2ccc(F)cc2)s1)Nc1ccccc1,8.8,5.6,53.5*,19.6,7.2,65.5*,12.7*,68.3*,8.7
CC(=O)Nc1cccc(N/C(N)=N/c2nc(C)cc(C)n2)c1,-1.0,11.3,0.7,-2.8,10.7,/,/,/,/
Cc1onc(-c2ccccc2)c1C(=O)NNC(=S)NC(=O)/C=C/c1ccccc1,-7.1,-11.2,136.4*,54.9*,-0.5,148.6*,125.8*,89.8*,61.0*
CCCCCN=C(C)c1c(O)c2ccccc2oc1=O,-3.1,-15.0,58.0*,16.3,35.2,58.3*,1.6,11.7,2.3
Cn1nnc2cc(NC(=O)Nc3ccccc3F)ccc21,/,/,0.5,-7.3,/,/,/,/,/

# From PubChem
